Among the data in ChEMBL document CHEMBL4732082, “Development of novel benzimidazole-derived neddylation inhibitors for suppressing tumor growth invitro and invivo” (Eur J Med Chem, 2021) are inhibition, Activity and IC50 values, retold here.

Assay [1] has as its target T1, NEDD8-activating enzyme E1 regulatory subunit (Homo sapiens) (UniProt Q13564).
T1 sequence (whole entry): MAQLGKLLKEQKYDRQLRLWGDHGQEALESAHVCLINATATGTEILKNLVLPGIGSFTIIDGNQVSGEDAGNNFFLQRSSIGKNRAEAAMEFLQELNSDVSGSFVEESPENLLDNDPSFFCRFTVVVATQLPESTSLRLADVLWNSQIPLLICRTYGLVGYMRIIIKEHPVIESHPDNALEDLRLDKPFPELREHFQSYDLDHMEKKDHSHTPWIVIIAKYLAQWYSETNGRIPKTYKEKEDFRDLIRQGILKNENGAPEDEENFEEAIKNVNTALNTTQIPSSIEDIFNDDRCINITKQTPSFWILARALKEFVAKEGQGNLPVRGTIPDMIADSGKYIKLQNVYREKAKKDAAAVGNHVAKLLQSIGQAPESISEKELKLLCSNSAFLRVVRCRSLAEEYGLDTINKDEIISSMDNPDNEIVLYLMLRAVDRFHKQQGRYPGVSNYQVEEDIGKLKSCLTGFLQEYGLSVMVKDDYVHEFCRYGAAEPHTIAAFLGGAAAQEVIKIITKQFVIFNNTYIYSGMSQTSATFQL
The assay is described as follows: Inhibition of NAE (unknown origin)-mediated neddylation assessed as suppression of cullin1-Nedd8 adduct formation at 25 uM preincubated for 10 mins followed by ATP addition and measured after 30 mins by immunoblot analysis relative to control. The settings on record: time 40.0 min. (A western blot detects proteins with antibodies after separation by electrophoresis.)

Assay [2] concerns A549. The assay is described as follows: Antiproliferative activity against human A549 cells assessed as inhibition of cell proliferation at 100 uM incubated for 48 hrs by CCK-8 assay relative to control. The assay is classed as functional. Set-up: scale not given: the % may be the effect or the level left. In short, it runs like this:
(§1)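 Cells from ATCC, passaged six times, grown in DMEM with 10% FBS and penicillin/streptomycin at 37 °C under 5% CO2. Seeded at 2500 cells/well, cultured overnight, treated 48 h, viability read by CCK-8. Run in triplicate; values are the mean of three experiments.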
In general terms: Formazan colour is commonly taken as a measure of viable cells.

For the next assay, the system named is BEAS-2B. The assay is described as follows: Cytotoxicity against human BEAS-2B cells incubated for 48 hrs by CCK-8 assay. The assay is classed as cell-based. In short, it runs like this: as §1
The subject of another assay is NCI-H1299. The experiment in a line: Antiproliferative activity against human H1299 cells incubated for 48 hrs by CCK-8 assay. The assay is classed as functional, cell-based. The settings on record: NCI-H1299, 48 h. In short, it runs like this: as §1
For assay [3], the system named is A549. The assay is described as follows: Antiproliferative activity against human A549 cells incubated for 48 hrs by CCK-8 assay. The assay is classed as functional, cell-based. The settings on record: A549, 48 h. In short, it runs like this: as §1
Assay [4] in a line: Cytotoxicity against human […] cells incubated for 48 hrs by CCK-8 assay. The assay is classed as cell-based. In short, it runs like this: as §1

A value given as a limit tells only on which side of the number the result lay.

By inhibition is commonly meant the percentage by which the read-out fell short of the control. In the case of `CCOc1nc2cccc(C(=O)NCCCNC3CCCCC3)c2n1Cc1ccc(-c2ccccc2-c2nnn[nH]2)cc1`, the inhibition in assay [1] amounted to 29.4%. In addition, the Activity in the assay with A549 [2] was found to be 11.2%.

`CCOc1nc2cccc(C(=O)NCCc3ccccc3Cl)c2n1Cc1ccc(-c2ccccc2-c2nnn[nH]2)cc1`: the inhibition in assay [1] turned out to be 57.4%. Besides, the Activity with A549 [2] is reported as 36.6%.

For `CCOc1nc2ccc(C(=O)OC(C)OC(=O)OC3CCCCC3)cc2n1Cc1ccc(-c2ccccc2-c2nnn[nH]2)cc1` (centres undefined), in assay [1], the inhibition turned out to be 43.2%. Besides, the Activity in the assay on A549 [2] was determined as 56.9%.

`CCOc1nc2cccc(C(=O)NCCc3ccccc3)c2n1Cc1ccc(-c2ccccc2-c2nnn[nH]2)cc1`: the inhibition in assay [1] was 39.4%. Moreover, the Activity with A549 [2] is given as 43.8%.

Consider `CCOc1nc2cccc(C(=O)NC3CC3)c2n1Cc1ccc(-c2ccccc2-c2nnn[nH]2)cc1`, for which the inhibition in assay [1] came out at 30.9%. Further, the Activity in the assay with A549 [2] was found to be 11.3%.

`CCOc1nc2cccc(C(=O)NC3CCCCC3)c2n1Cc1ccc(-c2ccccc2-c2nnn[nH]2)cc1`: in assay [1], the inhibition amounted to 36.8%. Also, in the assay on A549 [2], the Activity is listed as 12.1%.

Take `CCOc1nc2cccc(C(=O)NCCc3cccc(OC)c3)c2n1Cc1ccc(-c2ccccc2-c2nnn[nH]2)cc1`: in assay [1], the inhibition is 43.6%. Besides, the Activity with A549 [2] was found to be 57.7%.

Turning to `CCOc1nc2ccccc2n1Cc1ccc(-c2ccccc2-c2nn[nH]n2)cc1`, the inhibition in assay [1] worked out at 18.9%. Also, in the assay with A549 [2], the Activity is 9.5%.

Take `CCOc1nc2cccc(C(=O)NCCc3ccc(Cl)cc3)c2n1Cc1ccc(-c2ccccc2-c2nnn[nH]2)cc1`: the inhibition in assay [1] amounted to 47.6%. The Activity in the assay on A549 [2] is given as 36.2%.

The term IC50 denotes the point on the concentration scale where inhibition reaches its midpoint. For `NS(=O)(=O)OC[C@@H]1C[C@@H](n2ccc3c(N[C@H]4CCc5ccccc54)ncnc32)C[C@@H]1O` [PEVONEDISTAT], in assay [1], the inhibition was found to be 90.5%. The IC50 in the assay on BEAS-2B is 1.22 µM; in the assay on NCI-H1299, 0.49 µM; with A549 [3] it was 0.63 µM; in assay [4], 4.03 µM. For the same compound, in the assay on A549 [2], the Activity was 91.4%.

Turning to `CCOc1nc2cccc(C(=O)NCCc3ccc(F)cc3F)c2n1Cc1ccc(-c2ccccc2-c2nnn[nH]2)cc1`, in assay [1], the inhibition amounted to 35.8%. In addition, in the assay on A549 [2], the Activity was 12.5%.

Turning to `CCOc1nc2cccc(C(=O)Nc3ccc(OC)cc3)c2n1Cc1ccc(-c2ccccc2-c2nnn[nH]2)cc1`, the inhibition in assay [1] is 25.8%. Further, in the assay on A549 [2], the Activity is on record as 10.5%.

For `CCOc1nc2cccc(C(=O)NCCc3ccc(C)cc3)c2n1Cc1ccc(-c2ccccc2-c2nnn[nH]2)cc1`, in assay [1], the inhibition is 32.1%. The Activity in the assay with A549 [2] came to 15.7%.

As for `CCOc1nc2cccc(C(=O)NCCc3ccc([N+](=O)[O-])cc3)c2n1Cc1ccc(-c2ccccc2-c2nnn[nH]2)cc1`, the inhibition in assay [1] was 47.5%. Also, in the assay on A549 [2], the Activity is given as 53.5%.

Regarding `CCOc1nc2cccc(C(=O)NC(c3ccccc3)c3ccccc3)c2n1Cc1ccc(-c2ccccc2-c2nnn[nH]2)cc1`, in assay [1], the inhibition was determined as 35.7%. Further, the Activity in the assay with A549 [2] came to 31.6%.

Consider `CCOc1nc2cccc(C(=O)OC(C)OC(=O)OC3CCCCC3)c2n1Cc1ccc(-c2ccccc2-c2nnnn2C)cc1` (centres undefined), for which the inhibition in assay [1] is 41.2%. In addition, the Activity in the assay on A549 [2] was 16.8%.

As to `CCOc1nc2cccc(C(=O)NCc3ccccc3)c2n1Cc1ccc(-c2ccccc2-c2nnn[nH]2)cc1`, the inhibition in assay [1] came out at 48.9%. In the assay with A549 [2], the Activity came out at 54.5%.

For `CCOc1nc2cccc(C(=O)OC(C)OC(=O)OC3CCCCC3)c2n1Cc1ccc(-c2ccccc2-c2noc(=O)[nH]2)cc1` (centres undefined), in assay [1], the inhibition stood at 34.2%. For the same compound, the Activity with A549 [2] stood at 14.6%.

`CCOc1nc2cccc(C(=O)Nc3ccc(S(N)(=O)=O)cc3)c2n1Cc1ccc(-c2ccccc2-c2nnn[nH]2)cc1`: the inhibition in assay [1] stood at 60.9%. In addition, the Activity in the assay on A549 [2] was found to be 54.4%.

As to `CCOc1nc2cccc(C(=O)OC(C)OC(=O)OC3CCCCC3)c2n1Cc1ccc(-c2ccccc2-c2nn[nH]n2)cc1` (centres undefined) [CANDESARTAN CILEXETIL], the inhibition in assay [1] turned out to be 87.8%. In addition, the IC50 in the assay with BEAS-2B is 79.8 µM; in the assay with A549 [3] it was 65.9 µM; in assay [4] it was 82.7 µM. The Activity in the assay with A549 [2] is reported as 69.2%.

Consider `CCOC(=O)CNC(=O)c1cccc2nc(OCC)n(Cc3ccc(-c4ccccc4-c4nnn[nH]4)cc3)c12`, for which, in assay [1], the inhibition amounted to 46.5%. In the assay on A549 [2], the Activity stood at 32.7%.

For the compound `CCOc1nc2cccc(C(=O)NC3CCCC3)c2n1Cc1ccc(-c2ccccc2-c2nnn[nH]2)cc1`, in assay [1], the inhibition was 39.7%. In addition, the Activity in the assay with A549 [2] is on record as 11.9%.

Take `CCOc1nc2cccc(C(=O)Nc3ccc4c(c3)OCO4)c2n1Cc1ccc(-c2ccccc2-c2nnn[nH]2)cc1`: the inhibition in assay [1] came out at 34.9%. Moreover, the Activity in the assay on A549 [2] was determined as 16.7%.

In the case of `CCOc1nc2cccc(C(=O)NCc3ccc4c(c3)OCO4)c2n1Cc1ccc(-c2ccccc2-c2nnn[nH]2)cc1`, in assay [1], the inhibition was determined as 47.9%. Further, the Activity with A549 [2] is listed as 53.19%.

As for `CCOc1nc2cccc(C(=O)Nc3ccc(F)cc3)c2n1Cc1ccc(-c2ccccc2-c2nnn[nH]2)cc1`, the inhibition in assay [1] came out at 45.3%. For the same compound, in the assay on A549 [2], the Activity was 66.3%.

Take `CCOc1nc2cccc(C(=O)NCCc3ccc4c(c3)OCO4)c2n1Cc1ccc(-c2ccccc2-c2nnn[nH]2)cc1`: the inhibition in assay [1] was found to be 35.7%. Further, the Activity with A549 [2] is 14.2%.

`CCCNC(=O)c1cccc2nc(OCC)n(Cc3ccc(-c4ccccc4-c4nnn[nH]4)cc3)c12`: the inhibition in assay [1] is 32.6%. Moreover, the Activity in the assay with A549 [2] amounted to 12.5%.

For `CCOc1nc2cccc(C(=O)Nc3ccccc3)c2n1Cc1ccc(-c2ccccc2-c2nnn[nH]2)cc1`, the inhibition in assay [1] stood at 34.6%. For the same compound, the Activity in the assay with A549 [2] is 13.1%.

Consider `CCOc1nc2cccc(C(=O)NOCc3ccccc3)c2n1Cc1ccc(-c2ccccc2-c2nnn[nH]2)cc1`, for which the inhibition in assay [1] amounted to 39.8%. The Activity in the assay with A549 [2] was determined as 24.3%.

Take `CCOc1nc2cccc(C(=O)NCCCCc3ccccc3)c2n1Cc1ccc(-c2ccccc2-c2nnn[nH]2)cc1`: the inhibition in assay [1] turned out to be 64.6%. Moreover, the Activity in the assay with A549 [2] is <20%.

Consider `CCOc1nc2cccc(C(=O)NCCCOC)c2n1Cc1ccc(-c2ccccc2-c2nnn[nH]2)cc1`, for which the inhibition in assay [1] amounted to 27.9%. Besides, in the assay with A549 [2], the Activity worked out at 10.1%.

For `CCOc1nc2cccc(C(=O)OC(C)OC(=O)OC3CCCCC3)c2n1Cc1ccc(-c2ccccc2)cc1` (centres undefined), the inhibition in assay [1] is 29.5%. In addition, the Activity in the assay with A549 [2] came to 34.2%.

With `CCOc1nc2cccc(C(=O)NCCc3c(Cl)cccc3Cl)c2n1Cc1ccc(-c2ccccc2-c2nnn[nH]2)cc1`, the inhibition in assay [1] turned out to be 86.7%. In the assay with A549 [2], the Activity came out at 45.5%.

Take `CCOc1nc2cccc(C(=O)NCc3ccc(F)cc3)c2n1Cc1ccc(-c2ccccc2-c2nnn[nH]2)cc1`: the inhibition in assay [1] was 38.1%. The Activity in the assay on A549 [2] amounted to 35.4%.

Take `CCOc1nc2cccc(C(=O)NCCc3ccc(Br)cc3)c2n1Cc1ccc(-c2ccccc2-c2nnn[nH]2)cc1`: the inhibition in assay [1] was found to be 66.1%. The Activity with A549 [2] amounted to 51.4%.

With `CCOc1nc2cc(C(=O)OC(C)OC(=O)OC3CCCCC3)ccc2n1Cc1ccc(-c2ccccc2-c2nnn[nH]2)cc1` (centres undefined), the inhibition in assay [1] turned out to be 44.7%. Also, the Activity in the assay with A549 [2] came out at 33.3%.

For the compound `CCOc1nc2cccc(C(=O)Nc3ccncc3)c2n1Cc1ccc(-c2ccccc2-c2nnn[nH]2)cc1`, the inhibition in assay [1] is 39.8%. Besides, the Activity with A549 [2] amounted to 39.5%.

In the case of `CCOc1nc2cccc(C(=O)N[C@H]3CC[C@H](C(=O)OC)CC3)c2n1Cc1ccc(-c2ccccc2-c2nnn[nH]2)cc1`, the inhibition in assay [1] stood at 28.6%. In addition, the Activity in the assay with A549 [2] was found to be 9.2%.

For the compound `CCOc1nc2cccc(C(=O)NCCCN(C)C)c2n1Cc1ccc(-c2ccccc2-c2nnn[nH]2)cc1`, the inhibition in assay [1] stood at 29.5%. Moreover, the Activity in the assay with A549 [2] was found to be 9.8%.

Regarding `CCCC(=O)N(Cc1ccc(-c2ccccc2-c2nnn[nH]2)cc1)c1ccccc1C(=O)OC(C)OC(=O)OC1CCCCC1` (centres undefined), the inhibition in assay [1] came out at 32.6%. Also, the Activity in the assay with A549 [2] turned out to be 15.2%.

On to `CCOc1nc2cccc(C(=O)NCc3ccco3)c2n1Cc1ccc(-c2ccccc2-c2nnn[nH]2)cc1`, for which, in assay [1], the inhibition was 37.5%. The Activity with A549 [2] is recorded as 18.9%.
